proCasp7 act = counter-screen for procaspase-3 activators: activators of human procaspase-7; activation, % at 8.5 µM; P55210; actives 0.093% (n = 330,000); recombinant procaspase-7, Ac-DEVD-pNA absorbance 405 nm; D23A/D198A/D206A triple mutant, cannot self-cleave; scale: DMSO 0, 5 µM enzyme 100;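 active means percent activation above the screen-wide mean plus 3 SD, cut at about 25% in these data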
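Assay system: Uncleavable procaspase-7 mutant enzyme; Input: 2 µM procaspase-7 mutant as dispensed; Also added: DEVD-pNA substrate; Medium: Zinc-free HEPES pH 7.4 with 300 mM NaCl, 0.01% Triton X-100; Timing: 1 h compound preincubation, 2 h substrate cleavage, 25 °C; Measured by: Epi-absorbance of released pNA at 405 nm, two timepoints.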
GAA850 FXN act = frataxin GAA850 promoter activation; HEK293 lucGAA850 FXN promoter luciferase reporter, 24 h; percent of 10 µM SAHA response; activation, % at 6 µM; actives 0.56% (n = 360,000); AID 540364;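 active means activation above the average of all compounds screened plus 3 SD, cutoff fixed separately per campaign, cut at about 7.5% in these data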;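 further: 0% = DMSO wells and 100% = 10 µM SAHA wells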
Neddylation inh = blocks human cullin neddylation. actives 0.58% (n = 360,000). TR-FRET cullin neddylation, biochemical. P61081+Q13564. inhibition, % at 25 µM. AID 651699; in the data active means inhibition above about 36%
HIF activator = HIF pathway transcriptional activation; U2OS HRE-luciferase reporter, luminescence; normalized: DMSO 0%, desferrioxamine 100%; activation, % at 7.5 µM (by protocol); actives 0.32% (n = 300,000);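 active means mean activation of at least 10% of the iron chelator positive control signal, with at least half of replicates also reaching 10%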
Calb FLC = C. albicans growth modulation with fluconazole; C. albicans CaCi-2 + fluconazole, Alamar Blue growth, 48 h; growth inhibition, % (test concentration not listed); actives 0.57% (n = 300,000);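 active means growth inhibition above about 58% in most replicates, limit read from the data, passing the limit was not always enough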;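 further: all wells also contain fluconazole at 8 µg/ml as a sub-toxic cotreatment; 0% = median of DMSO wells and 100% = median of geldanamycin control wells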
proCasp3 act = activates human procaspase-3 | actives 0.11% (n = 330,000) | AID 463141 | activation, % at 8.5 µM | recombinant procaspase-3 D3A, Ac-DEVD-pNA absorbance 405 nm | P42574;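 active means activation above the mean of all tested compounds plus 3 SD, cut at about 21% in these data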;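 further: 0% = DMSO alone and 100% = DMSO wells spiked with extra 5 µM PC-3 D3A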
Target sequence (P42574 whole entry D9A/D28A/D175A): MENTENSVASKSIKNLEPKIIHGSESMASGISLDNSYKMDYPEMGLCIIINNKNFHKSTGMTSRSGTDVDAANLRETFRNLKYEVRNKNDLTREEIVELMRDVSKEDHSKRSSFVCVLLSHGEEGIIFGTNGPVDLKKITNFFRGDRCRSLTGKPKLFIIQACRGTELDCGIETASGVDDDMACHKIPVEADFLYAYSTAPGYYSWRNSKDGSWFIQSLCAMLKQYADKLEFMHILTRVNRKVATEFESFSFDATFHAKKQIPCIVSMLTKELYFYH
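Test system: Procaspase-3 D3A mutant, all three cleavage aspartates alanine | Dosing: Single dose, 8.5 µM nominal compound, 0.8% DMSO | Schedule: 1 h preincubation, 2 h reaction | Technique: 405 nm absorbance of p-nitroaniline, reads at 0 and 120 min | Repeats: One well per compound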
Neddyl conf = cullin neddylation inhibition, confirmation. shares compounds with Neddylation inh. actives 13% (n = 1,800). AID 652217. TR-FRET cullin neddylation biochemical assay. calls only at 25 µM; in the data active means inhibition above about 40%;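 further: neddylation substrate is the cullin 1 ring ligase complex with SKP2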
* hit, by the source's call; i = inactive; u = inconclusive; x = not tested or not shown; + = active, no number. Rows were chosen to be rich in hits. Some 1.9% of all compounds tested hit in one or more screens of this group.

SMILES	proCasp7 act	GAA850 FXN act	Neddylation inh	HIF activator	Calb FLC	proCasp3 act	others
CCCCCCCCCS(=O)(=O)N/N=C/c1cccc([N+](=O)[O-])c1	2	0	-8	71*	-9	-6
CCCN(CC(=O)Nc1ccccc1C)C(=O)c1ccc(N2CCCCCC2)c([N+](=O)[O-])c1	-6	-3	-29	0	-8	-7
CCc1nc(N2CCN(Cc3ccc4c(c3)OCO4)CC2)c2oc3ccccc3c2n1	15	-3	44*	2	-32	2	Neddyl conf=i
O=C(COc1ccccc1)Nc1nnc(-c2ccc3c(c2)CCCC3)o1	9	5	11	2	82*	9
COCCn1c(-c2ccc(OC)cc2)cnc1SCC(=O)Nc1cc(C)on1	-4	0	6	-35	-5	-6
O=C(Nc1ccccc1)O[C@@H]1C[C@H]2CCC(=O)N3CC[C@@H](C1)[C@@H]23	2	x	x	4	-10	13
CC(=O)Nc1cc(-c2ccsc2)cn2c(-c3ccc(F)cc3)cnc12	x	3	42*	x	x	x	Neddyl conf=i
O=C(NN1C(=O)c2ccccc2NC1c1ccoc1)c1ccccc1 (stereo not drawn)	-2	-1	x	-1	0	-9
COCc1nnc(NC(=O)CSc2ccccc2)s1	2	-1	-1	0	2	13
Cc1ccccc1NC(=O)CCC(=O)N/N=C/c1cccnc1	10	0	-12	0	5	-2
COc1ccc(/C=C/c2nnc(NC(C)=O)s2)cc1	1	4	43*	4	5	-11	Neddyl conf=i
COCCNc1nnc(SC(C)C(=O)Nc2c(C)n(C)n(-c3ccccc3)c2=O)s1 (stereo not drawn)	2	0	-5	-1	-3	11
CN(C(=O)COC(=O)c1c[nH]c2ccccc12)c1ccccc1	x	0	1	x	x	x
CCC(=O)N/C(N)=N/c1nc(C)c2cc(OC)ccc2n1	-5	4	46*	1	u	-3	Neddyl conf=+
c1ccc2c(c1)c1c(c3ccccc32)CN2CCCC2C1 (stereo not drawn)	x	2	43*	x	x	x	Neddyl conf=i
CCNC(=O)COC(=O)C1C(C(=O)OCC)=C(C)NC(C)=C1C(=O)OCC	10	1	29	0	-6	7
CCCSc1cc(N)cc([N+](=O)[O-])c1	-2	3	-27	0	97*	4
CCn1c2ccccc2c2nc3cc(OC)c(OC)cc3nc21	-16	2	48*	1	17	-8
CC(=O)c1[nH]c(C)c(C(=O)N2CCCC(Nc3cccc(F)c3)C2)c1C (stereo not drawn)	2	0	-5	0	-1	4
COc1ccc(N2C(=O)c3ccccc3NC23CCCCC3)cc1	-2	1	41*	2	4	-3
COc1ccc(-c2nc3c4ccccc4ccn3c2CN2CCCCC2)cc1OC	4	2	42*	0	-1	4	Neddyl conf=i
Cn1c(=O)c(-c2ccccc2N)nc2ccccc21	-2	2	-23	1	-2	1
NC1=NC(=O)/C(=C/c2c(OS(=O)(=O)c3ccc(Cl)cc3)ccc3ccccc23)S1	-2	1	41*	0	4	3	Neddyl conf=i
O=C(O)c1ccc(N/N=C/c2ccc(-c3cc(Cl)ccc3Cl)o2)cc1	-36	4	x	2	7	-13
O=C(COc1ccc(S(=O)(=O)N2CCCC2)cc1)N1CCN(c2ccccc2F)CC1	-5	-3	6	0	3	11
CCOC(=O)c1[nH]c2ccc(F)cc2c1NC(=O)c1cc(OC)c(OC)c(OC)c1	-2	-2	21	0	-4	-1
CC(=O)Nc1ccc(N2CCCCC2)c(C(=O)Nc2cccc(C)c2)c1	11	-1	38	0	94*	3
O=[N+]([O-])c1ccc2nc(NN=Cc3ccc(O)cc3)sc2c1	x	3	-13	x	x	x

Source: PubChem BioAssay (several laboratories)
